In the library only some 2.6% were active in any assay of this set; here they are far more common.
GSIS activator: GLuc luminescence reporter in INS-1E cells, primary screen for activators of glucose-dependent secretion of insulin; INS-1E GLuc reporter insulin secretion, 2-3 h; activation, % at 16.6 µM; 370,000 tested, 0.61% active; AID 743287, 2014;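 active = lowest replicate activation of at least 40%, so every replicate reaches that level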;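 also: 0% = median of neutral control wells and 100% = median of IBMX positive control wells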
CFTR F508del cor: F508del CFTR correction, initial screen, CFBE line, single point | 350,000 tested, 0.36% active | CFBE cells, YFP halide quenching; stimulated with forskolin plus potentiator P3; % fluorescence drop versus neutral controls | activity (quench increase), % at 7.58 µM;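 active = mean added fluorescence quench of at least 8% versus neutral control, with both replicates also reaching 8%; inconclusive = only one of the mean or replicate conditions met; inactive = mean below 8% and not both replicates reaching 8%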;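 also: cells transiently co-express mutant CFTR-F508del with the halide-sensitive YFP; corrector assay measuring rescue of mutant channel to the surface after 24 h compound exposure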
miR-122 sensor: miR-122 Renilla sensor signal increase in Huh7, primary screen, miR-122 inhibitor project, cell-based, single point, plate reader | 340,000 tested, 0.3% active | Huh7 miR-122 Renilla luciferase sensor, 48 h; neutral wells = 0, positive control = 100 | AID 602342, 2012 | activation (reporter increase), % at 12.5 µM;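 active = mean replicate activation score at least 90 and every replicate individually at or above 90; inconclusive = only one of the two criteria met; inactive = neither criterion met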;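 also: higher luciferase means less miR-122 activity so hits act as miR-122 inhibitors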
E-selectin induc: E-selectin induction in HUVECs, primary screen, imaging, HUVEC, immunofluorescence imaging, single point. P16581. 260,000 tested, 0.37% active. activation, % at 7.58 µM. normalized: neutral wells 0, TNF-alpha wells 100;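 active = mean E-selectin-positive cell signal at least 10% of the positive control, reached in at least 60% of replicates, without over 20% cell loss; inconclusive = no rule given, readout overlaps actives, possibly toxicity-flagged; inactive = the rest, including those meeting only one limit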
Target sequence (P16581 whole entry, looked up): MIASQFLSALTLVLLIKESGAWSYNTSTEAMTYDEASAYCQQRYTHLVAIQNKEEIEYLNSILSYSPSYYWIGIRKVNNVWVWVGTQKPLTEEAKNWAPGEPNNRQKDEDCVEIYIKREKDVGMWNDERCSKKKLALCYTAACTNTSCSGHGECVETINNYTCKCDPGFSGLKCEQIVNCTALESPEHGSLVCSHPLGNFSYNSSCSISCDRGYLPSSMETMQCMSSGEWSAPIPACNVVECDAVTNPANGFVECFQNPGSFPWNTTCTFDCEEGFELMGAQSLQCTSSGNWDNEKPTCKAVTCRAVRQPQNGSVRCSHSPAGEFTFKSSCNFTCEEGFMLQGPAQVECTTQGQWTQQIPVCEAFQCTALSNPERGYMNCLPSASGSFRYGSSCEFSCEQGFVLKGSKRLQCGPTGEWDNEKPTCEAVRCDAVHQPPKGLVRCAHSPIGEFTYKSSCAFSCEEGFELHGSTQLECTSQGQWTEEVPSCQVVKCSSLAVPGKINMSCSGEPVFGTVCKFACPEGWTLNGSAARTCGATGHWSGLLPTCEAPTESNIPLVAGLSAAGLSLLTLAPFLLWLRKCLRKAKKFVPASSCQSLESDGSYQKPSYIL
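Test system: HUVEC; input: 3,000 HUVEC/well; measured by: immunofluorescence imaging; read-out: % PE-positive cells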
DENV2 CPE: inhibitors of DENV2 cytopathic effect, primary screen, cell-based, plate reader, single concentration | DENV2-infected cells, cytopathic effect rescue | 350,000 tested, 1.7% active | CPE inhibition, % at 9.99 µM; in the data active = CPE inhibition above about 20%, passing the limit was not always enough; inconclusive = no clear call, values can overlap the other calls; tested in BHK-21 cells;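 also: 0% = median of neutral control wells and 100% = median of positive control wells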
ERAP1 inh: human ERAP1 aminopeptidase inhibitors, primary screen, biochemical, single point, plate reader; 340,000 tested, 0.15% active; AID 652197, 2013; Endoplasmic reticulum aminopeptidase 1 (Homo sapiens), Q9NZ08; recombinant ERAP1, Leu-AMC fluorescence, 60 min; inhibition, % at 10.7 µM;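 active = mean replicate inhibition of at least 30%, or all replicates individually reaching that 30% level; inactive = mean below 30% and not every replicate reaching it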;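 also: 0% = neutral control wells and 100% = L-leucinethiol positive control wells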
Starred values were filed as active, the others as inactive; u = inconclusive; x = no result shown; [ ] = another dose, or the depositor's remark.

SMILES	GSIS activator	CFTR F508del cor	miR-122 sensor	E-selectin induc	DENV2 CPE	ERAP1 inh
COC(=O)[C@]12CCCCC=C1N(Cc1cccc3ccccc13)C(=O)[C@H](CC(=O)NCc1ccccc1)C2	-31	0	x	0	-10	-3
C[C@H]1CN([C@@H](C)CO)C(=O)c2cc(NC(=O)CCC(F)(F)F)ccc2O[C@H]1CN(C)CC1CCCCC1	-1	2	-1[16.7 µM]	x	-6	3
C[C@@H]1CN([C@H](C)CO)C(=O)c2cc(NS(=O)(=O)c3ccccc3)ccc2O[C@@H](C)CCCCO[C@@H]1CN(C)C(=O)c1ccccc1	-10	2	-2[16.7 µM]	x	u	1
CCN(CC(=O)Nc1c(F)cccc1F)C(=O)Cn1c(=O)cnc2ccccc21	12	3	-5	1	-9	1
CC1CCN(C(=S)Nc2ccc(SC(F)F)cc2)CC1	-8	x	x	1	x	x
COc1ccc(S(=O)(=O)N(C)C[C@H]2OCCCC[C@H](C)Oc3ccc(NC(=O)Nc4c(C)noc4C)cc3C(=O)N([C@H](C)CO)C[C@@H]2C)cc1	-2	-2	-2[16.7 µM]	0	67*	3
CNC[C@H]1Oc2ccc(NS(=O)(=O)c3ccc(C)cc3)cc2C(=O)N([C@H](C)CO)C[C@@H]1C	-6	-1	-2[16.7 µM]	1	u	-1
COCCn1c(-c2ccsc2)nc2c1c(=O)[nH]c(=O)n2CC(C)C	x	x	-4	x	x	x
O=C(NCCCN1CCCC1=O)c1cccc(S(=O)(=O)Nc2ccc(Br)cc2)c1	-55	4	110*	0	-1	-7
CCn1nc(NC(=O)c2ccco2)c2cc3ccccc3nc21	44*	x	10	x	x	x
CN(C)C(=O)[C@@H]1[C@@H](CO)[C@@H]2Cn3c(ccc(/C=C/c4ccccc4)c3=O)[C@@H]2N1CC1CC1	1	5	x	0	-2	-1
OCC[C@H]1C[C@@H](O)[C@H](O)[C@]2(Cc3ccccc3CCO2)O1	-3	1	x	0	47*	-3
O=c1c2sc3nc(N4CCOCC4)c4c(c3c2ncn1-c1ccccc1)CCCC4	7	2	-6	0	1	-2
O=C(NCC1CC1)[C@@H]1[C@@H](CO)[C@@H]2Cn3c(cccc3=O)[C@H]1N2CCc1ccccc1	8	1	-5[16.7 µM]	1	0	1
Cc1cccc(-c2noc(CCC(=O)N3CCN(c4cc(C)ccc4C)CC3)n2)c1	-1	3	4	-6	1	x
C[C@@H]1CN([C@H](C)CO)C(=O)c2cc(NC(=O)Cc3ccccc3)ccc2O[C@@H]1CN(C)S(=O)(=O)c1ccc(Cl)cc1	-7	7	99*[16.7 µM]	-21	-3	-1
C[C@H]1CN([C@@H](C)CO)S(=O)(=O)c2ccc(C#CC3CCCC3)cc2O[C@H]1CN(C)C	3	-2	-28[16.7 µM]	-1	32*	-7
O=C(O)[C@H]1[C@H](CO)[C@H]2Cn3c(ccc(/C=C/c4ccccc4)c3=O)[C@H]2N1C(=O)c1cnccn1	23	x	x	1	103*	0
Cc1noc(C)c1S(=O)(=O)N(C)C[C@@H]1OCCCC[C@@H](C)Oc2ccc(NS(=O)(=O)c3ccc(Cl)cc3)cc2C(=O)N([C@H](C)CO)C[C@H]1C	0	-1	-8[16.7 µM]	0	31*	1
COc1ccccc1-c1ccc([C@@H]2[C@H](CO)N(C(=O)C3CC3)C23CN(C(C)=O)C3)cc1	7	0	x	0	-4	0
CCNC(=O)C[C@H]1CC[C@H]2[C@@H](COC[C@H](O)CN2C(=O)CC)O1	19	-1	-6[16.7 µM]	0	-4	-2
CC1=C(C(=O)N(C)C)CC(CC(=O)NCc2cccc3ccccc23)C(=O)N1CCCN1CCCC1=O (stereo not drawn)	8	8.3*	2	-7	7	x
Cc1cccc2c(N=Nc3ccc(S(=O)(=O)Nc4ccc(Cl)cc4)cc3[N+](=O)[O-])c(O)[nH]c12	2	9.7*	53	2	-1	-3
CCC[C@@H]1CCCO[C@@](C(=O)NCc2ccccn2)(C(F)(F)F)C1	x	0	x	0	69*	1
CCC(C)(CC(=O)Nc1nccs1)c1ccccc1 (stereo not drawn)	41*	-2	1	0	-4	-2
SMILES	GSIS activator	CFTR F508del cor	miR-122 sensor	E-selectin induc	DENV2 CPE	ERAP1 inh
Cc1ccc(S(=O)(=O)N(CCCc2c(C)nc(N)[nH]c2=O)Cc2ccc([N+](=O)[O-])cc2)cc1	-14	1	x	1	8	2
O=C(O)c1ccccc1/C=N/NC(=O)C1CCCCC1	-5	0	-5	2	15	x
C[C@@H]1CN([C@@H](C)CO)C(=O)Cc2cc(NC(=O)c3ccncc3)ccc2O[C@H]1CN(C)S(=O)(=O)c1cccs1	6	0	-1[16.7 µM]	x	24*	0
CC(=O)Nc1nc(CC(C)C)cc(-c2ccccc2)c1C#N	34	2	x	0	-4	4
C[C@@H]1CN([C@@H](C)CO)C(=O)c2cccc(NC(=O)c3cnccn3)c2O[C@H]1CN(C)Cc1ccc(Cl)c(Cl)c1	-34	-3	36[16.7 µM]	3	-9	32*
O=c1c2ccccc2sn1-c1cc(S(=O)(=O)N2CCOCC2)ccc1N1CCOCC1	208*	x	x	x	x	x
CN1[C@@H]2c3ccc(/C=C/c4ccccc4)c(=O)n3C[C@H]1[C@H](CO)[C@H]2C(=O)NC1Cc2ccccc2C1	-12	x	x	0	1	5
CC1=CC2=NC(=O)/C(=C\c3cccn3CCOc3ccccc3C)C(=N)N2O1	1	x	147*	1	8	9
CCC(C)[C@H](NC(=O)[C@@H]1Cc2ccccc2CN1)C(=O)NCc1ccc(C)cc1 (stereo partly drawn)	x	2	-9	x	92*	-4
Cc1noc(C)c1S(=O)(=O)N(C)C[C@@H]1OCCCC[C@@H](C)Oc2ccc(NC(=O)Nc3ccc4c(c3)OCO4)cc2C(=O)N([C@H](C)CO)C[C@@H]1C	19	2	-5[16.7 µM]	0	-7	x
COc1cccc(S(=O)(=O)Nc2ccc3c(c2)[C@@H]2C[C@H](CC(=O)NCc4cccc(F)c4)O[C@@H](CO)[C@@H]2O3)c1	-10	3	11[16.7 µM]	0	2	0
O=C(N[C@H]1CC[C@@H](CCNS(=O)(=O)Cc2ccccc2)O[C@H]1CO)c1ccc2c(c1)OCO2	8	3	x	0	-4	-1
C[C@H](CO)N1C[C@H](C)[C@@H](CN(C)C(=O)Nc2ccc3c(c2)OCO3)Oc2ccc(NC(=O)CCCCCC(=O)Nc3ccccc3N)cc2CC1=O	-5	-1	10[16.7 µM]	-14	13	1
CCOC(=O)N1CCC(NCCNC(=O)c2ccc(F)c(F)c2)CC1	x	0	x	0	21*	-1
C[C@H]1CN([C@@H](C)CO)C(=O)c2cccc(NC(=O)Nc3ccccc3)c2O[C@@H]1CN(C)S(=O)(=O)c1cn(C)cn1	6	-1	5[16.7 µM]	0	47*	-5
C[C@@H]1CN([C@H](C)CO)S(=O)(=O)c2ccc(/C=C/c3ccccc3)cc2O[C@H]1CN(C)Cc1cccnc1	-16	0	x	0	-4	-6

Source: PubChem
